Screens deposited in PubChem BioAssay by Johns Hopkins Ion Channel Center.
KCNQ1 inh – blocks the human KCNQ1 potassium channel; P51787; CHO-K1 KCNQ1, FluxOR thallium flux fluorescence; hits give high values; B-score at 10 µM; actives 1.3% (n = 310,000); AID 2642;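 active = compounds whose thallium flux B-score, printed positive for inhibition, exceeds three library SD while starting fluorescence stays within three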;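 note: channel opened by potassium depolarization with thallium stimulus after 20 min compound exposure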
KCNQ1 pot – potentiators or activators of human KCNQ1 potassium channel; actives 0.35% (n = 310,000); B-score at 10 µM; P51787; CHO-K1 KCNQ1, thallium flux FluxOR fluorescence; hits give high values;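 active = fluorescence ratio B-score, a plate-corrected score, at least three library SD, with initial intensity B-score within 5 SD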
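Doses: Single concentration per compound, DMSO matched to controls | Test system: KCNQ1-transfected CHO-K1 cells | Timing: 90 min dye loading and 20 min compound exposure, both at room temperature | Measured by: Kinetic FluxOR thallium fluorescence, 10-s 1-Hz baseline, 110-s post-stimulus read | Medium: Assay buffer with matched DMSO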
hERG protect – hERG (human) protection from proarrhythmic block | Q12809 | CHO-hERG, FluxOR thallium flux, dofetilide IC70 present | activation (rescue from dofetilide block), less the hit threshold, % at 10 µM | actives 0.51% (n = 310,000) | AID 1511;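 active = activation above the mean of controls blocked by dofetilide plus 5 SD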;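 note: thallium influx through hERG after potassium depolarization seen as dye fluorescence rise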
Target sequence (Q12809 whole entry, looked up): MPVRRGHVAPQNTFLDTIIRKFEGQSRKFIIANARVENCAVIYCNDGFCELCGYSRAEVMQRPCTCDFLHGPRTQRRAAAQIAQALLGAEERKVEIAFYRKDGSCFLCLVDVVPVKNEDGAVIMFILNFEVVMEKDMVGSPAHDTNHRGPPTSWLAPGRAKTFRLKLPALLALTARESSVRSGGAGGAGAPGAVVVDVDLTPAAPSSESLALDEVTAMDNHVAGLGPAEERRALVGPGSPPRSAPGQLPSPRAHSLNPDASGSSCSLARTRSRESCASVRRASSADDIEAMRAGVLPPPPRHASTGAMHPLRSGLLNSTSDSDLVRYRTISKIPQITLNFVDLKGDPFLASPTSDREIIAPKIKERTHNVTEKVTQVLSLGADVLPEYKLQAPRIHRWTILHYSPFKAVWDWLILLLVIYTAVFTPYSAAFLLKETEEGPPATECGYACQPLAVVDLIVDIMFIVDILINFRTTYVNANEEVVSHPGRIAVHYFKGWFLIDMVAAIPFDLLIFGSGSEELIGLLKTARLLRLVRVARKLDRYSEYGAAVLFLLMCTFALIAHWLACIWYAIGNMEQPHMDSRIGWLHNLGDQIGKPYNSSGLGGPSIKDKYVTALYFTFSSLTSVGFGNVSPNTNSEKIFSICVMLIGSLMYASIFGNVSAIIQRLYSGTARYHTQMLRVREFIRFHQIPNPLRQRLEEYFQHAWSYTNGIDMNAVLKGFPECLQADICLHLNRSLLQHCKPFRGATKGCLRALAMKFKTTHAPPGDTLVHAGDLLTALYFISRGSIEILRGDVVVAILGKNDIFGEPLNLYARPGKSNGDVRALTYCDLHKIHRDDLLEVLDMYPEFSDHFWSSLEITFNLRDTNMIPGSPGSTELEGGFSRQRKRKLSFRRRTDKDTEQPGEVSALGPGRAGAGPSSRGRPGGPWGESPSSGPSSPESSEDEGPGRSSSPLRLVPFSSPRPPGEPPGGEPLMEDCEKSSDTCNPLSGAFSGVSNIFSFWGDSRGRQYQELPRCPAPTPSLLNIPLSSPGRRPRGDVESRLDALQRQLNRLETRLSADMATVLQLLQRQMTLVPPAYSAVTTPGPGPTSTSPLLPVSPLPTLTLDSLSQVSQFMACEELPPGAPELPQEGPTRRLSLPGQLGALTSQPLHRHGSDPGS
KCNK9 inh – blocks the human KCNK9 two-pore domain potassium channel | Q9NPC2 | HEK293 KCNK9, FluxOR thallium flux fluorescence; hits give low values | B-score at 10 µM | actives 1.2% (n = 310,000) | AID 488922;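 active = ratio B-score over 3 SD below the library mean, with starting fluorescence within 5 SD of its mean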;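 note: negative B-score means less thallium flux so channel inhibition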
KCNK3 block – human KCNK3 channel inhibition, primary screen; O14649; CHO-KCNK3 thallium flux, FluxOR fluorescence; hits give low values; B-score at 10 µM; actives 0.84% (n = 340,000); AID 602410;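 active = B-score under library mean minus 4 SD, starting fluorescence ratio at most library mean plus 5 SD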;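 note: more negative B-score means stronger inhibition of thallium flux through KCNK3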
Each line names hits and unclear results; the compound was inactive in the other large screens. Shown are actives, neighbours in structure and some others; about 3.1% of the full set was active somewhere.

COCc1ccc(CN2CCC(C(=O)Nc3cccc(-c4cccc(Cl)c4)c3)CC2)o1	KCNQ1 inh 8
CNc1nc(SC)nc2ccccc12	hERG protect 6.6
Cc1ncc(CO)c(/C=N/NC(=S)Nc2cccc(Cl)c2)c1O	KCNQ1 inh 6
O=C(Nc1cccc(S(=O)(=O)N2CCCC2)c1)c1ccco1	none (no result: KCNQ1 inh, KCNQ1 pot, hERG protect, KCNK9 inh)
O=C(Nc1cccc(NC(=O)c2cccs2)c1)c1ccc(F)cc1	KCNK9 inh -7.4
CCCCCCCCCCC[N+](C)(C)CC/C=C1/c2ccccc2Sc2ccc(Cl)cc21	KCNQ1 pot 9
CN(C)c1ccc2nc3ccc(=[N+](C)C)cc-3sc2c1	none
Cc1ccc2c(CSc3nc4ccccc4c(=O)n3CCCO)cc(=O)oc2c1	KCNK3 block -9.07 (no result: KCNQ1 inh, KCNQ1 pot, hERG protect, KCNK9 inh)
COc1cccc(NC(=O)CSc2nnnn2C2CCCCC2)c1	none
C[C@H]1COC2=C1C(=O)C(=O)c1c2ccc2c1CCCC2(C)C	KCNK3 block -8.71
CS(=O)(=O)c1ccc(C(=O)OCc2nnc(-c3ccc(Cl)cc3)o2)cc1[N+](=O)[O-]	KCNQ1 pot 12
Cn1cccc1C(=O)NC(=O)COC(=O)c1ccccc1O	hERG protect 5.3
C=CCc1c(C)nc(-c2ccccc2)nc1N/N=C/c1ccccc1	KCNQ1 inh 6
N#CCCn1cc(C(=O)Nc2ccccc2Br)c(-c2cccs2)n1	KCNK9 inh -7.3
COc1cc(NC(=S)NNC(=O)C(C)(C)O)cc(OC)c1	hERG protect 8.9
CCC(C)NC(=O)c1cc(Cl)c(NC(=O)C2=C(C)OCCS2)cc1OC (centres undefined)	KCNQ1 pot 44
Cc1cccc(CC(=O)N2CCN(C(=O)c3ccco3)CC2)c1	none
O=C(c1cnn2c(C(F)F)cc(-c3ccccc3)nc12)N1CCOCC1	none
COc1ccccc1C(=O)NCCC(=O)N1CCN(c2cccc(C(F)(F)F)c2)CC1	none
COc1ccccc1C(=O)NCCC(=O)NC1CCC(C)CC1 (centres undefined)	none (no result: KCNQ1 inh, KCNQ1 pot, hERG protect, KCNK9 inh)
C/C(=N/Nc1nc(-c2ccccc2F)nc2ccccc12)c1ccccc1O	KCNQ1 inh 7, KCNK9 inh -7.28
CC(=O)c1c(N2CCOCC2)[nH]c(-c2ccccc2)nc1=S	none
COc1cc(C(Nc2ccccn2)c2ccc3ccc(C)nc3c2O)cc(OC)c1O (centres undefined)	none
O=P(Nc1ccccc1)(Nc1ccccc1)c1ccccc1	none (no result: KCNQ1 inh, KCNQ1 pot, hERG protect, KCNK9 inh)
COc1ccc(C(=O)Nc2ccccc2)cc1NC(=O)c1cccs1	none
O=C(NC(=S)NNC(=O)c1ccco1)c1ccc(Br)cc1	KCNQ1 inh 6
COc1ccc(OC)c(C(c2nnnn2CCC(C)C)N2CCN(C(=O)c3ccco3)CC2)c1 (centres undefined)	KCNK9 inh -6.7
CCOC(=O)c1[nH]c(=O)[nH]c1COC(=O)c1cc2ccccc2o1	hERG protect 6.2
O=C(CN(Cc1ccccc1)C(=O)CCl)c1cccc(Br)c1	none (no result: KCNQ1 inh, KCNQ1 pot, hERG protect, KCNK9 inh)
CC1(C)SC(=S)N(NC(=O)Nc2ccccc2)C1N(O)C(=O)Nc1cccc2ccccc12 (centres undefined)	KCNQ1 inh 9
COc1cccc(/C=C/c2nc(S(=O)(=O)c3ccccc3)c(N(C)C)o2)c1	none
Oc1ccc(N=Nc2ccc3c(c2)OCO3)c2ccccc12	KCNQ1 pot 9 (no result: KCNK3 block)
CC(=O)N1N=C(c2cccc(Cl)c2)OC1c1ccc(C(C)C)cc1 (centres undefined)	KCNQ1 inh 6
CCOc1cc(/C=N/Nc2nc(Nc3ccccc3)nc(N3CCCCC3)n2)ccc1OCC(=O)O	none
O=C(c1ccc(Cl)c(S(=O)(=O)N2CCCCC2)c1)N1CCCC(C(F)(F)F)C1 (centres undefined)	none (no result: KCNQ1 inh, KCNQ1 pot, hERG protect, KCNK9 inh)
Nc1ccc2c(c1)Cc1c(F)cccc1-2	none (no result: KCNQ1 inh, KCNQ1 pot, hERG protect, KCNK9 inh)
O=[N+]([O-])c1cc(S(=O)(=O)NCCN2CCOCC2)ccc1Cl	none
CCN1CCN(C(=O)C(C)Sc2nc3nc(C)cc(C)n3n2)CC1 (centres undefined)	none (no result: KCNQ1 inh, KCNQ1 pot, hERG protect, KCNK9 inh)
Cc1nc2ccccc2c2c1C(=O)N(C)C2=O	hERG protect 5.7
COC(=O)c1nccnc1N	none (no result: KCNQ1 inh, KCNQ1 pot, hERG protect, KCNK9 inh)
CN1C(=O)/C(=C/c2cc(N=Nc3ccccc3)ccc2O)SC1=S	KCNQ1 inh 7
O=C(NC(=S)Nc1ccc(CN2CCCCC2)cc1)c1cccc(OCc2ccccc2)c1	KCNQ1 inh 8
CCOC(=O)c1sc2nc(C)n(N)c(=O)c2c1C	none
COc1ccc(CNC(=S)Nc2ccccc2)cc1Cl	none
COc1cc(OC)cc(C(=O)N[C@H](C(=O)Nc2ccc(F)cc2F)C(C)C)c1	none
CC1Cc2ccccc2N1c1ncnc2c1nnn2Cc1ccccc1 (centres undefined)	none
c1nc(SSc2ncnc3nc[nH]c23)c2[nH]cnc2n1	none (no result: KCNQ1 inh, KCNQ1 pot, hERG protect, KCNK9 inh)
CCn1c(CNC(=O)c2ccc3c(c2)OCO3)nnc1SCC(=O)Nc1cc(C)ccc1OC	KCNQ1 inh 8
CC(c1ccccc1)n1c(-c2ccc(Cl)cc2)n[nH]c1=S (centres undefined)	hERG protect 7.8
CC(=O)[C@]1(O)Cc2c(O)c3c(c(O)c2[C@@H](O[C@H]2C[C@H](N)[C@H](O)[C@H](C)O2)C1)C(=O)c1ccccc1C3=O	KCNQ1 inh 21 (no result: KCNK3 block)
Cc1ccc(-c2cc(C(=O)Nc3ccncc3)c3ccccc3n2)cc1	none
COc1cccc(N2CCN(C(=O)CCNS(=O)(=O)c3ccc(F)c(F)c3)CC2)c1	none (no result: KCNQ1 inh, KCNQ1 pot, hERG protect, KCNK9 inh)
CCOc1cc(N2CCOCC2)c(OCC)cc1NC(=O)CCC1CCCC1	hERG protect 6.9
Cc1cc(C)cc(NC(=O)c2cc(C)n(Cc3cccs3)c2C)c1	none
CC(=O)Nc1ccc(S(=O)(=O)NC2CC(=O)N(c3ccc4c(c3)OCCO4)C2)cc1 (centres undefined)	none
Cn1c(=O)c2c(nc(N3CCc4ccccc4C3)n2Cc2ccc(Br)cc2)n(C)c1=O	KCNK9 inh -7
CCOC(=O)c1cc(NC(=O)Cc2ccc(S(=O)(=O)N3CCOCC3)s2)cc(C(=O)OCC)c1	KCNQ1 inh 7
Cc1cc(C)c2c(=O)n(CC(=O)NC3CCCC3)sc2n1	none
O=C1[C@H]2[C@@H](c3ccc(F)cc3)N3C(=O)N(c4cccc(Cl)c4)C(=O)[C@@]3(Cc3ccccc3)[C@H]2C(=O)N1C1CCCCC1	KCNQ1 inh 7
Cc1nc(SCC(=O)N2c3ccccc3NC(=O)CC2C)c2c(C)c(C)sc2n1 (centres undefined)	none (no result: KCNQ1 inh, KCNQ1 pot, hERG protect, KCNK9 inh)
CC(C)N(C(=O)[C@H]1CC(CC(=O)NCc2cccc(C(F)(F)F)c2)C(=O)N2CCc3c([nH]c4ccccc34)[C@]12C)C(C)C (some centres undefined)	none (no result: KCNQ1 inh, KCNQ1 pot, hERG protect, KCNK9 inh)
O=C(Nc1ccccc1C(=O)O)c1cncc(Br)c1	hERG protect 6.6
